Published values of several laboratories.
Converted amounts (≈) assume the structure as drawn.

Nc1nonc1-c1nc2cnccc2n1C1CCCCC1  EC50 (Trypanosoma brucei; parasite growth): 1260 nM
CCNc1nc(Nc2cc(F)c(C(=O)N3CCOCC3)cc2OC)ncc1C(F)(F)F  IC50 (MB002; cell growth or viability; 7 days): > 10000 nM
COc1cc(Nc2ncc3c(C)nc(-c4cccc(C(F)(F)F)c4)n3n2)cc(OC)c1OC  EC50 (Trypanosoma brucei; parasite growth): 158 nM
N#Cc1ccc(/C=C/c2nc3ccccc3c(=O)n2-c2cccc(C(=O)NCCO)c2)cc1  MIC (Enterococcus faecium; microbial growth, broth dilution; NCTC7171): > 128 µg/mL
Oc1nc(-c2ccc(C(F)(F)F)cc2)nc2c1CSCC2  IC50 (MB002; cell growth or viability; 7 days): > 10000 nM
O=C(NCCO)c1cccc(-n2c(/C=C/c3ccc(F)cc3)nc3ccccc3c2=O)c1  MIC (Enterococcus faecium; microbial growth, broth dilution; NCTC7171): > 128 µg/mL
COc1cccc(-n2ncc3c(N/N=C/c4ccc(C(=O)NCCN(C)C)cc4)ncnc32)c1  EC50 (Trypanosoma brucei; parasite growth): 251 nM
CO[C@H]1C[C@@H]2CC[C@@H](C)[C@@](O)(O2)C(=O)C(=O)N2CCCC[C@H]2C(=O)O[C@H]([C@H](C)C[C@@H]2CC[C@@H](O)[C@H](OC)C2)CC(=O)[C@H](C)/C=C(\C)[C@@H](O)[C@@H](OC)C(=O)[C@H](C)C[C@H](C)/C=C/C=C/C=C/1C  IC50 (MB002; cell growth or viability; 7 days): 6.5 nM
CC(=O)OCCCn1c(/C=C/c2ccc(C#N)cc2)nc2ccccc2c1=O  MIC (Enterococcus faecium; microbial growth, broth dilution; NCTC7171): > 128 µg/mL
CC(C)C[C@H](NC(=O)[C@H](Cc1ccccc1)NC(=O)c1cnccn1)B(O)O  IC50 (MB002; cell growth or viability; 7 days): 3.13 nM
CC(=O)Nc1cccc(-n2c(=O)n(C3CC3)c(=O)c3c(Nc4ccc(I)cc4F)n(C)c(=O)c(C)c32)c1  viability (Calu-6; cell growth or viability, resazurin; 390 pM, 72 h): 89.4%
COc1ccccc1-c1cc(/C=C2\C(=O)Nc3ncc(Br)cc32)cc(Br)c1O  EC50 (Trypanosoma brucei; parasite growth): 2510 nM
CCN(CCCOc1ccc2c(Nc3cc(CC(=O)Nc4cccc(F)c4)n[nH]3)ncnc2c1)CCOP(=O)(O)O  IC50 (MB002; cell growth or viability; 7 days): 131 nM
CCCN(CCS(C)(=O)=O)Cc1ccc(-c2ccc3ncnc(Nc4ccc(OCc5cccc(F)c5)c(Cl)c4)c3c2)o1  EC50 (Trypanosoma brucei; parasite growth): 2000 nM
C[C@@H]1[C@H](O)[C@@H](C)/C=C/C=C/C=C/C=C/C=C/C=C/C=C/[C@H](O[C@@H]2O[C@H](C)[C@@H](O)[C@H](N)[C@@H]2O)C[C@@H]2O[C@](O)(C[C@@H](O)C[C@@H](O)[C@H](O)CC[C@@H](O)C[C@@H](O)CC(=O)O[C@H]1C)C[C@H](O)[C@H]2C(=O)O  MFC (Candida albicans; microbial killing; ATCC90028): 1.25 µg/mL (≈ 1.35 µM)
